Experimental data: ChEMBL document CHEMBL4513216, “Probing the Open Global Health Chemical Diversity Library for Multistage-Active Starting Points for Next-Generation Antimalarials” (ACS Infect Dis, 2020)

Test: Toxicity liver stage against HepG2, at 10uM
Format: cell-based
Parameters: test concentration 10 uM, cell line HepG2-A16-CD81EGFP
Details: human, HepG2-A16-CD81EGFP cells; read-out: INHIBITION
In short: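 Uninfected HepG2-A16-CD81EGFP cells, 3 × 10^3 per well, 1536-well, plated on prespotted compound at 10 μM final, parasite-free screening media added to match infected plates; puromycin 10 μM positive, DMSO 0.5% negative; run in parallel with 48 h PbLuc assay at 37 °C, 5% CO2; viability by CellTiter-Glo luminescence, normalized to controls.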

Compound	cytotoxicity at 10 µM [%]
CC(C)C[C@H](N)c1nnc(SCC(=O)Nc2ccc(Br)cc2)o1	-4.99
COc1ccc(-c2noc([C@@H]3C[C@@H](O)CN3C3CCOCC3)n2)cc1	-1.7
CC(=O)N1CCC(N2CCOC[C@H]2c2nc(-c3cccnc3)c[nH]2)CC1	1.35
CCNC(=O)N1CCC(OC)c2ccccc2N(CC(=O)NC)C(=O)C1 (centres undefined)	5.5
CCc1c(C)sc2nc3n(CCN4CCCCC4)nc(SC)n3c(=O)c12	2.68
COc1ccc2nnc(CCCC(=O)NCc3ccccc3OC)n2n1	-5.95
O=C(NCc1cccs1)C1CCN(c2cc(-n3ccnc3)ncn2)CC1	-3.27
O=c1ccc(-n2ccnc2)nn1CCNS(=O)(=O)c1ccccc1Cl	-0.947
O=C(c1ccc2[nH]cnc2c1)N1CCC(Oc2ccccn2)CC1	1.59
CC(=O)N1CCN(c2cc(N(C)C)cnn2)CC1	1.37
Cc1ccc(NCc2cnc3n2CCN(c2ncccn2)CC3)nn1	7.31
O=C(Cn1cc(C(=O)O)ccc1=O)NCc1ccc(F)cc1Cl	-0.581
Cc1ccc(C)c(-n2ccc3nc(N4CCCC4)ncc3c2=O)c1	18.6
CCN1CC2(CC1=O)CN(C(C)=O)CCN(C(=O)c1ccco1)C2 (centres undefined)	-8.92
CCCN1C[C@H](NC(=O)c2cc(C)no2)[C@@H](c2ccc(OC)cc2)C1	-27.3
Cc1c(C(=O)N2CCC(O)(CN(C)C)C2)c2ccccc2n1C (centres undefined)	3.49
CCn1cc(CN2C[C@@H]3CCCN3C[C@H]2CCSC)cn1	-25.4
OC1(Cn2ccc3ncccc32)CCN(Cc2cccnc2)CC1	5.72
COCCC(=O)N1CCCC1c1nc(O)cc(-c2ccccn2)n1 (centres undefined)	-5.86
Cc1csc2c(=O)n3c(nc12)CCN(C(=O)c1ccccn1)CC3	-10.2
CC(C)c1nnc(NC(=O)N(C)Cc2ccncc2)s1	5.28
O=C(Nc1ccc(-c2csnn2)cc1)N1CCC(N2CCCC2)C1 (centres undefined)	-8.79

Compound	cytotoxicity at 10 µM [%]
CS(=O)(=O)NCCCn1ccc2ccccc21	4.77
CC(C(=O)NCCc1ccc2c(c1)OCCO2)n1cncn1 (centres undefined)	6.89
Cn1nc(C(=O)NCCc2ccc(OC3CCCC3)cc2)ccc1=O	-2.61
CCn1ccnc1CN1CCN(c2ccc3nnc(C)n3n2)CC1	3.35
COCCOc1ccc(S(=O)(=O)Nc2cccc(O)c2F)cc1C	27.7
Cc1cc(C)n(CC(C)CNC(=O)NCc2csc(C)n2)n1 (centres undefined)	11
CN(Cc1nc(C2CC2)no1)C1CCS(=O)(=O)C1 (centres undefined)	13.2
CC1CCCN(C(=O)c2occc2COc2cccc(C#N)c2)C1 (centres undefined)	4.57
Cc1cc(CN2CCN(CC(=O)NC3(C#N)CCCCC3)CC2)on1	5.83
Cc1cc(CNC(=O)N2CCN(C(C)c3cccnc3)CC2)c(C)o1 (centres undefined)	-8.54
CCOC(=O)NCCC(=O)NCc1ccc(Oc2cccc(F)c2)nc1	10.9
CCn1cc(C(=O)NCC(OC)c2cccc(Cl)c2)cn1 (centres undefined)	-8.87
CC(C)NC(=O)CCN1CCCC1c1cccc2c1OCCO2 (centres undefined)	0.354
NC(=O)c1cccc(CNC(=O)NCCOc2ccc(F)c(F)c2)c1	9.77
Fc1ccc(OCC2CCCO2)c(NCc2noc(C3CC3)n2)c1 (centres undefined)	9.61
Cc1noc(C)c1CN1CCN(C(=O)CCn2cncn2)CC1	0.975
CC(NC(=O)C1=NN(C)C(=O)CC1)c1ccccc1Cl (centres undefined)	0.665
CCc1ncc2c(n1)CN(Cc1cc(C)on1)CC2	-16.7
CC(CN1CCCC1=O)NC(=O)c1cc(=O)[nH]c2ccc(Cl)cc12 (centres undefined)	-7.14
OC1CCN(c2ccccc2NCc2nc(-c3cccs3)no2)CC1	10.8
CSC(C)C(=O)N(C)C1CCN(c2ccc(Cl)cc2)CC1 (centres undefined)	0.204
COCCNc1ccccc1CNC(=O)C1CCCOC1 (centres undefined)	-8.3

Compound	cytotoxicity at 10 µM [%]
Cc1nc(CN2CCCC(N(C)c3ccc(C#N)cn3)C2)no1 (centres undefined)	-6.76
Cc1cc(NC(=O)N2CCCC2C(C)(C)O)c2ncccc2c1 (centres undefined)	6.87
CN(Cc1cccs1)S(=O)(=O)c1ccc(C(F)(F)F)nc1	-5.68
c1cnnc(NCC2CN(CCn3cccn3)CCO2)c1 (centres undefined)	5.53
CC1CCCN(c2ccccc2OCC(=O)N2CCOCC2)C1 (centres undefined)	-22.3
CCN(CC)C(=O)CCNc1cncc(-n2nc(C)cc2C)n1	2.41
Clc1ccc(CN2CCCC(Cn3cncn3)C2)c2ncccc12 (centres undefined)	-13.7
Cc1cccc(-n2cc(C(=O)N3CCn4c(C)nnc4C3)nn2)c1	-10.1
CC(C)(C)c1n[nH]c(C2CN(C(=O)c3cc(C4CC4)on3)CCO2)n1 (centres undefined)	-15.8
CC[C@H](C)[C@H](N)C(=O)N1CC(=O)c2sc(NC3CCCCC3)nc2C1	-13.7
Fc1ccc(-c2n[nH]cc2-c2ccnc(NCCN3CCCC3)n2)cc1	9.05
O=C1CC(C(=O)N2CCc3sccc3C2)CN1Cc1cccnc1 (centres undefined)	-1.18
CN(C)CCN1CC2(CCC1=O)CCN(C(=O)c1ccn(C)n1)CC2	-11
Cc1nn(C)c2nc(N(CCN(C)C)CC3CCCO3)sc12 (centres undefined)	-4.62
COc1ccc2c(C)nc(N3CCN([C@H]4CCCC[C@@H]4O)CC3)nc2c1	7.24
COc1ccc(N2CCN(C(=O)[C@@H]3C[C@@H](O)CN3)CC2(C)C)cc1	4.95
Cn1ccnc1C1CCN(S(=O)(=O)c2ccc3c(c2)OCCO3)CC1	-13.5
CN(Cc1ccc(-n2cccn2)cc1)C(=O)CCC(F)(F)F	-3.67
Cc1cccc(C)c1OC1CN(Cc2cnc(-c3ccco3)nc2)C1	6.17
CC(C)c1cc(C2CCN(C(=O)Cn3cnnn3)CC2)[nH]n1	8.04
O=C(CCc1nc(Cl)n[nH]1)NC1CCCN(C2Cc3ccccc3C2)C1 (centres undefined)	-18.9
O=C(CCC1CCCN(C(=O)CCN2CCCCO2)C1)N1CCCC1 (centres undefined)	2.11

Compound	cytotoxicity at 10 µM [%]
CCCc1nc(C(=O)N2C[C@H](CO)C[C@H](CN3CCOCC3)C2)cs1	3.79
Cc1nc(CN(CCc2ccccc2)C2CCN(C)CC2)no1	-4
COc1ccc(CC2CN(C3CCSCC3)CCO2)cc1 (centres undefined)	4.49
CCOCC1(CNCc2cc(O)c3cc(C)ccc3n2)CC1	-9.19
CN(C)C(C(=O)NCC1(C)COC1)c1cccc(F)c1 (centres undefined)	-6.41
Cc1ccccc1CCC1CCCN(Cc2nnc(-c3ccco3)o2)C1 (centres undefined)	-116
CCC(C(=O)NCc1noc(Cc2cccs2)n1)n1cccn1 (centres undefined)	-1.91
COc1ccc(CN2C[C@@H](CN(C)C)[C@@H](CO)C2)c(Cl)c1OC	-8.44
COc1ccc(C)cc1S(=O)(=O)N[C@H]1CN(C(C)=O)C[C@@H]1C1CC1	-3.64
CCc1nc(N2CCC3(CCC(=O)N(CCCO)C3)CC2)no1	0.814
CCCN1CCCn2nc(CNC(=O)CCc3scnc3C)cc2C1	1.47
Cn1cc(C(=O)NC(Cn2cccn2)C(C)(C)C)cn1 (centres undefined)	-6.36
Cn1nnnc1SCC1COc2ccccc2O1 (centres undefined)	-1.94
CC(=O)N1CCCN(C(=O)NCCOc2ccc3c(c2)CCC3)CC1	-1.84
COc1c(CNC(c2ccccc2)c2ccc(F)cc2)c(C)nn1C (centres undefined)	-5.16
CC(C)c1nccn1C1CCCN(C(=O)c2cc(C(N)=O)cs2)C1 (centres undefined)	-2.61
Cc1cnn(CC2CCCN2C(=O)c2csc(C(C)C)n2)c1 (centres undefined)	4.89
O=C(COc1ccc2c(c1)CCC2)N1CCCC(n2cccn2)C1 (centres undefined)	-2.58
Cc1ccccc1NS(=O)(=O)c1cc2c(c(C(=O)O)c1)OCCO2	-11.7
Cc1cc(C)n(CC2CCCN2C(=O)c2c[nH]c3ncccc23)n1 (centres undefined)	-0.808
COc1cccc2cc(CNCc3ccnc(N4CCOCC4)c3)oc12	-8.55
Cc1nn(C)c(Cl)c1C1CCCN1C(=O)c1ccc2nncn2c1 (centres undefined)	-10.2

Compound	cytotoxicity at 10 µM [%]
Cc1occc1CNC(=O)N(CCCO)C1CCc2ccccc21 (centres undefined)	-0.842
Cc1occc1C(=O)NCc1ccc(N2CCCC(C(N)=O)C2)cc1 (centres undefined)	1.49
O=C(Cc1csc(-c2ccco2)n1)N1CCN(CCO)CC1	-0.337
Cc1oc(C)c(C(=O)NCc2cccc(NC(=O)CN(C)C)c2)c1C	-6.54
Cc1ccc(N2CCCC(NCc3ccc(C)o3)C2)nn1 (centres undefined)	0.0722
CC(=O)N(Cc1ncc(C)o1)C1CCN(Cc2noc(C)n2)C1 (centres undefined)	0
O=C(O)C1(Cc2ccc(-c3cccs3)cc2)CCNC1 (centres undefined)	-0.74
Cc1ncc(C(=O)N2CCOC(C(=O)N3CCCCCC3)C2)c(C)n1 (centres undefined)	3.67
Fc1ccc(OCCCNC2=NCCCN2)cc1	-7.91
COc1cc(CN2CCn3c(CO)nnc3C2)ccc1OC(C)C	-25.4
Cc1cc(C)c(N(CC(O)CNCc2ccccc2)S(C)(=O)=O)c(C)c1 (centres undefined)	-12.7
O=C(N1CCCC1)N1CCO[C@H]2[C@@H](Oc3ccccn3)CC[C@@H]21	8.95
CS(=O)(=O)N1CCOCC2(CCN(Cc3ccoc3)CC2)C1	2.64
Cc1ccc(CN2CC3(CCN(C(=O)c4cscn4)C3)C2)s1	-10.3
Cc1ccc(CN2CCC(F)(F)C3(CCN(c4cnccn4)C3)C2)o1 (centres undefined)	-3.71
O=C([C@@H]1COC[C@H]2CN(C3CCCC3)C[C@H]21)N1CCCO1	-0.262
O=C1NC2(CCN(Cc3ccc(F)cc3)CC2)CC1c1ccncc1 (centres undefined)	3.16
CCn1ncc2c1C(COCC1CC1)CN(S(=O)(=O)N(C)C)C2 (centres undefined)	-10.4
CN(C)CC(=O)N1CCC2(CC1)COC(COc1ccccn1)C2 (centres undefined)	-3.14
O=C(C1CCOCC1)N1C[C@@H]2CC[C@H]1CN(Cc1ccncc1)C2	-11
Cn1ncc2c(N[C@@H]3C[C@H]4CC[C@@H]3C4)nc(-c3ccncc3)nc21	5.89
